Measured values reported in ChEMBL document CHEMBL4513216, “Probing the Open Global Health Chemical Diversity Library for Multistage-Active Starting Points for Next-Generation Antimalarials” (ACS Infect Dis, 2020).

Experiment: Toxicity liver stage against HepG2, at 10uM
Format: cell-based
Design: test concentration 10 uM, cell line HepG2-A16-CD81EGFP
Settings: human, HepG2-A16-CD81EGFP cells; read-out: INHIBITION
Summary of the method: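 Uninfected HepG2-A16-CD81EGFP cells, 3 × 10^3 per well, 1536-well, plated on prespotted compound at 10 μM final, parasite-free screening media added to match infected plates; puromycin 10 μM positive, DMSO 0.5% negative; run in parallel with 48 h PbLuc assay at 37 °C, 5% CO2; viability by CellTiter-Glo luminescence, normalized to controls.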

Compound	cytotoxicity at 10 µM [%]
O=C(c1ccno1)N1CCOC[C@H](Oc2ccc(C(F)(F)F)cc2)C1	1.48
Cc1nc(-c2ccoc2)n(CC(=O)N(C)CC(C)C)c1C	-4.5
O=C1CCNc2ncc(-c3ccccc3Cl)cc2CN1C1CC1	8.89
CCOC(=O)[C@@H]1[C@@H](c2ccccc2)CN2CCNC[C@H]12	3.8
COc1ccccc1C(=O)N1CC(=O)N(C2CCCCC2)CC(O)C1 (stereo unspecified)	-3.09
O=S1(=O)CCC(S(=O)(=O)c2cccc(S(=O)(=O)N3CCCCCC3)c2)C1 (stereo unspecified)	-7.39
COc1nn(C)cc1C(=O)N1CCC(C)CC1	5.97
COc1ccc(C)cc1NC(=O)Nc1cnc(N2CCOCC2)nc1	-9.67
O=C(c1cnccn1)N1CCC2(CC1)C(=O)NCC2c1ccccc1 (stereo unspecified)	-3.68
CN(C)CCN1Cc2ncn(C)c2C(COCC(=O)N(C)C)C1 (stereo unspecified)	7.83
Cc1cc(-n2nnc(C(=O)O)c2-c2ccncc2)ccc1F	6.31
COC(=O)CC(c1ccc(OC)c(OC)c1OC)c1c(O)n[nH]c1C (stereo unspecified)	4.02
CS(=O)(=O)Nc1ccn(Cc2ccc(Br)cc2)n1	10.9
O=C(CCn1ncc2c(Cl)cccc21)NCCCO	7.63
Cc1nnc(NC(=O)C(C)n2ncc(Br)c2C)s1 (stereo unspecified)	1.81
CCn1nc(C)c2nnn(CC(=O)Nc3ccccc3)c(=O)c21	9.02
Cc1c(C2=NS(=O)(=O)N(C)C(C(=O)Nc3ccc(Br)cc3)=C2)cnn1C	11.7
CCc1cc(C(=O)N2CCC(c3cc4ncccc4cn3)CC2)no1	-14.4
COCC(=O)N1CCOC(c2ccc(N(C)C)cn2)C1 (stereo unspecified)	-13.1
Cc1ncsc1CN1CC[C@H](O)[C@@H](n2cnc3c(N)ncnc32)CC1	-10.8
Cc1ccc(-c2nc(CCNCc3ccncc3)co2)cc1	-4.96
CN(Cc1ccccc1)C(=O)c1cc2c(c(S(N)(=O)=O)c1)CCC2	-41.5
COc1cc(F)ccc1NC(=O)NC(C)C(=O)NC(C)(C)C (stereo unspecified)	-6.1

Compound	cytotoxicity at 10 µM [%]
O=S(=O)(c1ccc(Cl)s1)N1CCCC(c2ncc[nH]2)C1 (stereo unspecified)	6.68
CC(C)c1cc(N2CCC(NS(C)(=O)=O)C2)nc(C(C)C)n1 (stereo unspecified)	4.34
CC(=O)NCC(=O)Nc1cc(C)n(-c2ccc(Cl)cc2Cl)n1	-140
Cc1ccc(CN(C)C(=O)CCn2c(=O)n(C)c3ccccc32)o1	4
Cc1cc(NC(=O)C2CCN(c3ncccc3C#N)CC2)no1	3.54
O=C1CCCN1CCCN1CCCCC1Cn1cncn1 (stereo unspecified)	-0.358
CC(C)COc1cncc(N2CCCN(c3ncccn3)CC2)n1	-2.38
CNS(=O)(=O)c1ccc(CNC(=O)C2CN(C)CCO2)cc1 (stereo unspecified)	-14.1
Cc1nn(C)c(C)c1CC(=O)N1CCCC(CNS(C)(=O)=O)C1 (stereo unspecified)	3.3
CCCN1CCC(NC(=O)c2ccnc(SCC)c2)CC1	-4.14
NCC1(c2cccc(F)c2)CCOCC1	-7.87
O=C(NCc1nnc2n1CCC2)N(Cc1ccc(F)cc1)C1CC1	-5.31
CCS(=O)(=O)CCCOc1nc(-c2ccccc2Cl)no1	-6.14
O=C(NS(=O)(=O)c1ccc(Cl)cc1F)c1cccc2c1OCCO2	-5.33
CCCNC(=O)CCNC(=O)c1sc2ccc(F)cc2c1C	3.33
CCC(CC)C(=O)NCc1cn2cc(Br)ccc2n1	5.17
CSCC(CCO)NC(=O)Nc1cc(F)ccc1C (stereo unspecified)	-1.8
CC1(C)CN(C(=O)Nc2ccc(Cn3cccn3)cc2)CCO1	45.1
CCOc1cc(NC(=O)N(C)Cc2ncnn2C)ccc1C	13.4
COC(=O)c1ccc(NC(=O)CCc2ccncc2)c(C)c1	7.83
CCC1CCCCCN1C(=O)c1cc(C#N)c(SC)[nH]c1=O (stereo unspecified)	12
CC(OCC1CC1)C(=O)Nc1ncccc1I (stereo unspecified)	12.1
CN(C)c1cccc(C2CCCN2CCCN2CCOC2=O)c1 (stereo unspecified)	-10.2

Compound	cytotoxicity at 10 µM [%]
O=C(NCc1cc[nH]n1)N1CCC(Oc2ccccc2Cl)CC1	8.16
CC(=O)N1CCO[C@@H]2CN(S(=O)(=O)C3CC3)C[C@@H]2C1	-104
CCN(C(=O)c1ccc2nnc(C3CCN(C(C)=O)C3)n2c1)C(C)C (stereo unspecified)	-107
O=C(c1ccc[nH]1)N1CCCn2cnc(COCC3CC3)c2C1	-73.6
Cc1nc(COC[C@H]2CCC[C@]23CN(C2CCOC2)CCO3)cs1 (stereo partly specified)	-79.5
CC(C)c1cc(NCC2(N(C)C)CCCC2)ncn1	4.22
CN(C)CCNC(=O)CCC1CCN(C(=O)c2ccc(Cl)cc2O)CC1	-11.7
Cc1ccc(-c2nc(CN3C[C@@H](C)NC[C@@H]3C)c(C)o2)s1	-11.7
Cc1n[nH]c(SCCNC2CCN(c3nc4ccccc4s3)CC2)n1	-6.92
CCn1cnnc1CN(C)Cc1nc(-c2cc(OC)ccc2F)oc1C	-1.32
CC(=O)c1ccc(N2CCCC(CO)(Cc3ccccc3F)C2)nc1 (stereo unspecified)	8.59
Cc1nc(N2C[C@@H](CN3CCCN(C)CC3)[C@@H](CO)C2)c2ccsc2n1	-6.56
COc1ccnc(N2CCC(=O)N(CC3CC3)C(C(C)C)C2)n1 (stereo unspecified)	1.73
O=C(CCN1CCCO1)NC1CCCN(CC2CCCCC2)C1 (stereo unspecified)	7.3
c1ccc2c(c1)CC(N1CCCC(NCc3ccc4nonc4c3)C1)C2 (stereo unspecified)	5.6
NC(=O)COc1ccc(CN2CCC(O)(CN3CCCCC3)C2)cc1Cl (stereo unspecified)	-1.73
COc1nc2c(cc1C(=O)NCCCc1nnc(N)s1)CCC2	4.37
Fc1ccccc1Cc1noc(CN2CCC(C3CCCCC3)C2)n1 (stereo unspecified)	0.372
NCCc1cccc(CN2CCN(c3cccc(Cl)c3)C(=O)C2)c1	-5.29
Cc1nc(CN(C)c2nccc(C(F)(F)F)n2)cs1	1.15
COc1ccc(OC)c(C2CCN(C(=O)C3CCOCC3)C2)c1 (stereo unspecified)	5.6
Cc1ccccc1SCC(=O)Nn1cnnc1	-43.1
Cn1ccnc1SCCNc1ccnc(C(F)(F)F)n1	-50.4

Compound	cytotoxicity at 10 µM [%]
CC(Nc1nccc(CCC(F)(F)F)n1)c1nc(-c2ccncc2)no1 (stereo unspecified)	4.74
CCCn1ccnc1-c1nccn1CCn1cnnc1	-3.53
c1cnc(N2CCN(CCn3ccnc3-c3ccncc3)CC2)nc1	-3.25
COCC1CCN(c2nc(C(C)(C)C)nc3c2cnn3C)C1 (stereo unspecified)	-8.44
Cc1cc(N2CCC(n3cc(CN4CCNCC4)nn3)CC2)ccn1	-1.83
Cc1nc(CCN)cc(N2CCCN(C(=O)c3ccco3)CC2)n1	1.24
COc1cccc(OC2CN(C(=O)c3ccnc(OC)c3)C2)c1	-6.52
CCCN1CCN(Cc2cc(Cl)cc(Cl)c2)[C@H]2CS(=O)(=O)C[C@H]21	-2.45
CC(C)n1ccnc1CN1CCOC(CC2CCCCC2)C1 (stereo unspecified)	-138
O=c1cc(N2CCNCC2)cnn1CCCn1cccn1	-48
Cn1cc(-c2c(C#N)c(N)nc3c2CCc2[nH]ccc2-3)cc1C#N	-1.68
Cc1nc(-c2ncc(C(=O)NCCNc3ncccc3C)c(O)n2)cs1	-0.153
CN(C)C(C(=O)NCc1cc(C(C)(C)C)n[nH]1)c1ccc(F)cc1 (stereo unspecified)	-5.54
CCc1nc(N)nc(N2CCCC3(CCOCC3)C2)c1C	-123
CC(c1cccc(-c2cn(Cc3ccoc3)nn2)c1)N(C)C (stereo unspecified)	1.35
CCc1nnc(NCc2cccc(OC)c2OC)o1	6.79
CCOCCn1c(=O)[nH]c2cc(C(=O)N(C)CCc3cn[nH]c3)ccc21	-21.7
CC(=O)c1cc(CC(=O)NCc2ccc(CN(C)C)cc2)cs1	-11.3
O=C(NCc1ccccc1Cn1cncn1)C1CC1	-11.3
CCOc1ccccc1N1CCN(C(=O)NCc2cc[nH]n2)CC1	5.48
CCc1nnc2n1CCN(Cc1cccc3c1OCCO3)C2	-7.42
Cc1ccccc1CNC(=O)Cn1nc(-c2ccc(F)cc2)oc1=O	-7.63
CC(=O)N(C)c1nc(CN2CCCC2c2cnn(C)c2)cs1 (stereo unspecified)	-16.1

Compound	cytotoxicity at 10 µM [%]
Cc1cc(NC(=O)CN2CCCC2c2noc(C(C)C)n2)no1 (stereo unspecified)	-14.3
O=C(CCNc1ncccn1)N1CCCC(n2cccn2)C1 (stereo unspecified)	0.2
CCc1ncc(C(=O)N2CCCC2Cn2cccn2)s1 (stereo unspecified)	-9.67
Cn1cnnc1C1CCCN(C(=O)NCc2cc[nH]n2)C1 (stereo unspecified)	-6.73
O=C1COc2cc(C(=O)NS(=O)(=O)c3ccccc3F)ccc2N1	-4.79
O=C(c1ccc(Cl)o1)N1CCCN(Cc2cscn2)CC1	-1.08
Cc1cccc(CNc2cc(C3CCCNC3)ccn2)n1 (stereo unspecified)	3.81
c1ccc(CC2CCN(Cc3ccnc(-c4cccnc4)n3)CC2)cc1	6.36
O=C(NCc1cnc2n1CCN(CC1CCOCC1)C2)c1ccno1	-101
CN(C)c1nc(N2CCCC2)nc2c1CCN(Cc1nccn1C)CC2	-97.2
COc1ccc(CN2C[C@H]3CN(c4ccsc4)C(=O)[C@H]3C2)cc1	22.8
c1cn2c(n1)CN(Cc1ccsc1)CC(Cn1cncn1)C2 (stereo unspecified)	-74.8
O=C(NC1CC2(CCN(CCO)CC2)c2ccccc21)c1ccno1 (stereo unspecified)	-12.2
CCOC(=O)N1CCc2ccccc2C12CCNCC2	1.15
Cc1nc(COCc2cnc3n2CCN(CC2CCC2)C3C)cs1 (stereo unspecified)	-5.63
c1ccc(CN2CCOCC3(CCN(C4CCOCC4)C3)C2)cc1 (stereo unspecified)	3.01
CCS(=O)(=O)N1CC[C@@H]2[C@H](CC1)N(Cc1cccc(C)n1)CCS2(=O)=O	-3.98
CCCn1ncc(-c2ccnc(N[C@@H]3C[C@H]4CC[C@@H]3C4)n2)c1C	0.541
CCCS(=O)(=O)N1C[C@@H]2C[C@H](C(=O)N(C)C)[C@H](C1)O2	-74
